# Experimental data from different studies.
# Lines come from different studies, so protocols differ.
Compound,medium,tested at,time,pH,Papp [×10⁻⁶ cm/s]
O=c1cc(-c2ccc(O)cc2)oc2cc(O)cc(O)c12,PAMPA-BBB,1 µM,18 h,,13.9
CN1CCN([C@@H](c2ccccc2)c2ccc(Cl)cc2)CC1,PAMPA,,,,1830
CC(NC(C)(C)C)C(=O)c1cccc(Cl)c1 (stereo not drawn),PAMPA-BBB,1 µM,18 h,,16
O=C(Nc1ccc2c(c1)B(O)OC2)c1ccc(OCc2ccc(Cl)cc2)cc1,PAMPA,200 µM,5 h,pH 7.4,4.4
Cc1nonc1Cn1nnc2c(N3CC[C@H](O)C3)nc(C(C)(C)C)nc21,PAMPA,,,,2.2
COc1ccc(C[C@@H]2NC(=O)[C@@H](CC(C)C)NC(=O)[C@H](C)NC(=O)[C@H](CC(C)C)NC(=O)[C@@H](CC(C)C)NC(=O)[C@H]3CCCN3C2=O)cc1,PAMPA,10 µM,7 h,,19
O=C(Nc1ccc2c(c1)B(O)OC2)c1ccccc1OCc1ccccc1,PAMPA,200 µM,5 h,pH 7.4,1.2
COCCOCCOCCOc1c(OC)cc2cc(C(=O)N3C[C@@H](CCl)c4c3cc(O)c3[nH]c(C(=O)OC)cc43)[nH]c2c1OC,PAMPA,1 µM,5 h,pH 7.4,4.2
CC[C@H](C)[C@@H]1NC(=O)[C@H](CC(C)C)NC(=O)[C@@H](CC(C)C)NC(=O)[C@H]2CCCN2C(=O)[C@H](Cc2ccc(OC)cc2)NC(=O)[C@@H](CC(C)C)NC1=O,PAMPA,10 µM,7 h,,11.9
Cn1c(=O)c2c(ncn2C)n(C)c1=O,PAMPA,200 µM,5 h,pH 7.4,11.7
Cc1nc([C@@](C)(CC2CC2)NC(=O)c2cc(OCC(F)(F)F)c(C3CC3)cn2)no1,PAMPA,,,,2.44
O=C(Nc1ccc2c(c1)B(O)OC2)c1cccc(OCc2c(Cl)cccc2Cl)c1,PAMPA,200 µM,5 h,pH 7.4,0.91
CC[C@@H](C)[C@@H]1NC(=O)[C@@H](Cc2ccc(Cl)cc2)NC(=O)CN(C)C(=O)[C@H]([C@H](C)CC)NC(=O)[C@@H](Cc2ccc(Cl)cc2)NC(=O)CN(C)C1=O,PAMPA,,,,33
COCCOCCOCCOCCOc1c(OC)cc2cc(C(=O)N3C[C@@H](CCl)c4c3cc(O)c3[nH]c(C(=O)OC)cc43)[nH]c2c1OC,PAMPA,1 µM,5 h,pH 7.4,10
O=C(Nc1cccc(B(O)O)c1)c1cccc(OCc2ccccc2)c1,PAMPA,200 µM,5 h,pH 7.4,0.1
